Reference: PMC7032146 (Asian Journal of Pharmaceutical Sciences, 2018)

Legend:
[1] = test system: B16F10 cells; test: Cellular uptake of NR-loaded micelles; format: cell-based; conditions: B16F10, flow cytometry, 1 h and 4 h
[2] = test system: L929 cells; test: Cellular uptake of NR-loaded micelles; format: cell-based
In short: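 L929 cells (CD44-negative) grown 24 h in DMEM with 10% FBS, then medium replaced with free fluorescent marker NR or micelles loaded with NR at 0.2% drug loading. Incubated at 37 °C for 1, 4 and 8 h, washed thrice with PBS, and viewed by fluorescent inverted microscope. For flow cytometry at 1 and 4 h, cells were PBS-washed, trypsinised, resuspended in PBS, and read at 560/620 nm.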

SMILES: CCN(CC)c1ccc2nc3c4ccccc4c(=O)cc-3oc2c1 [free NR, nile red]
- Intracellular NR concentrations, order [1]: HA-SS-ATRA21/NR micelles > HA-ATRA20/NR micelles > free NR > HA-SS-ATRA21/NR micelles treated with free-HA
- Fluorescence intensity of NR (cellular uptake) ([2]; L929 (CD44-negative), fluorescent inverted microscope): highest
- Fluorescence intensity of NR (cellular uptake) ([2]; L929, flow cytometry, 1 h and 4 h): highest
